# Assay results from ChEMBL document CHEMBL1126796, “2-(Alkylamino)nicotinic acid and analogs. Potent angiotensin II antagonists” (J Med Chem, 1993).
# The source made the active and inactive calls. The rule behind the calls is not given here.
# Columns and labels:
# [1] = test system: Rattus norvegicus; test: % decrease in blood pressure after 24 hours at a dose of 1 mg/kg in male rats by using Furosemide-treated spontaneous hypertensive model; type: functional
# Outline: (§1)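 Male SHR, 20-24 weeks old, pretreated with furosemide 10 mg/kg sc at 22 and 4 h before the experiment; compound dosed orally. Arterial pressure was recorded from an indwelling femoral artery catheter with on-line blood pressure and heart rate analysis. Read-out is % fall in blood pressure at 4 h and at 24 h, ±SEM, with number of rats.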
# [2] = test system: Rattus norvegicus; test: % decrease in blood pressure after 4 hours at a dose of 1 mg/kg in male rats by using Furosemide-treated spontaneous hypertensive model; type: functional; outline: as §1
# [3] = test system: Rattus norvegicus; test: % decrease in blood pressure after 24 hours at a dose of 10 mg/kg in male rats by using Furosemide-treated spontaneous hypertensive model; type: functional; outline: as §1
# [4] = test system: Rattus norvegicus; test: % decrease in blood pressure after 4 hours at a dose of 10 mg/kg in male rats by using Furosemide-treated spontaneous hypertensive model; type: functional; outline: as §1
# [5] = test system: Rattus norvegicus; test: % decrease in blood pressure after 4 hours at a dose of 10 mg/kg in male rats by using Renal artery hypertensive model; type: functional
# Outline: (§2)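 Male Sprague-Dawley rats (300-350 g) were made hypertensive by renal artery ligation and used on day 6 or 7 after ligation. Arterial pressure was measured from an indwelling femoral artery catheter, with blood pressure and heart rate recorded on line. Read-out is % decrease in blood pressure at 4 h, ±SEM, with number of rats.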
# [6] = test system: Rattus norvegicus; test: % decrease in blood pressure after 4 hours in male rats at a dose of 3 mg/kg by using Renal artery hypertensive model; IA means inactive; type: functional, organism-based; parameters: dose 3 mg/kg; outline: as §2
# [7] = test system: Rattus norvegicus; test: % decrease in blood pressure after 4 hours at a dose of 0.3 mg/kg in male rats by using Renal artery hypertensive model; type: functional; outline: as §2
# [8] = molecular target: T1, Type-1 angiotensin II receptor A (Rattus norvegicus, UniProt P25095); test: Binding affinity against angiotensin II receptor from rat liver
# T1 sequence (P25095 whole entry): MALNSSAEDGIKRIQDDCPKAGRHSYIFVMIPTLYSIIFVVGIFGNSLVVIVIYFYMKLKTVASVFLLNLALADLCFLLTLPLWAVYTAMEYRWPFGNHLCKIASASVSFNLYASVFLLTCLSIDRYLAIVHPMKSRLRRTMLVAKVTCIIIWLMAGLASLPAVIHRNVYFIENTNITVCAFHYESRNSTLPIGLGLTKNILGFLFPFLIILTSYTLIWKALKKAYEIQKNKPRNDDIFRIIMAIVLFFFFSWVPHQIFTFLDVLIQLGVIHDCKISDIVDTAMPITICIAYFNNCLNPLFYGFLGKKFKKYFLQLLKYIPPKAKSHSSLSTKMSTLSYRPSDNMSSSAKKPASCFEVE
# Outline: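 Rat liver membranes were incubated with [125I]-saralasin to measure angiotensin II type 1 receptor binding. Nonspecific binding was defined with 1 µM angiotensin.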
# [9] = test system: Rattus norvegicus; test: % decrease in blood pressure after 4 hours in male rats at a dose of 10 mg/kg by using Renal artery hypertensive model; type: functional; outline: as §2
# [10] = test system: Rattus norvegicus; test: % decrease in blood pressure after 4 hours at a dose of 30 mg/kg in male rats by using Renal artery hypertensive model; type: functional; outline: as §2
# [11] = test system: Rattus norvegicus; test: % decrease in blood pressure after 4 hours at a dose of 1 mg/kg in male rats by using Furosemide-treated spontaneous hypertensive model; IA means inactive; type: functional, organism-based; parameters: dose 1 mg/kg; outline: as §1
# [12] = test system: Rattus norvegicus; test: % decrease in blood pressure after 24 hours at a dose of 0.1 mg/kg in male rats by using Furosemide-treated spontaneous hypertensive model; type: functional; outline: as §1
# [13] = test system: Rattus norvegicus; test: % decrease in blood pressure after 24 hours at a dose of 0.3 mg/kg in male rats by using Furosemide-treated spontaneous hypertensive model; type: functional; outline: as §1
# [14] = test system: Rattus norvegicus; test: % decrease in blood pressure after 4 hours at a dose of 0.1 mg/kg in male rats by using Furosemide-treated spontaneous hypertensive model; type: functional; outline: as §1
# [15] = test system: Rattus norvegicus; test: % decrease in blood pressure after 4 hours at a dose of 0.3 mg/kg in male rats by using Furosemide-treated spontaneous hypertensive model; type: functional; outline: as §1
# [16] = test system: Rattus norvegicus; test: % decrease in blood pressure after 4 hours in male rats at a dose of 0.1 mg/kg by using Renal artery hypertensive model; type: functional; outline: as §2
# [17] = test system: Rattus norvegicus; test: % decrease in blood pressure after 4 hours in male rats at a dose of 3 mg/kg administered iv by using Renal artery hypertensive model; IA means inactive; type: functional, organism-based; parameters: dose 3 mg/kg; outline: as §2
# [18] = test system: Rattus norvegicus; test: % decrease in blood pressure after 4 hours at a dose of 3 mg/kg administered iv in male rats by using Renal artery hypertensive model; IA means inactive; type: functional, organism-based; parameters: dose 3 mg/kg; outline: as §2
# [19] = Area under curve after oral dose of 3.87 mg/kg; type: ADME, organism-based; parameters: dose 3.87 mg/kg, route oral; conditions: in vivo
# Outline: (§3)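 Male Sprague-Dawley-derived rats were dosed with compound in normal saline (1 mL/kg), by gavage or as a slow IV bolus into the jugular vein. Heparinized tail-vein blood was taken at 0.25-24 h, extracted liquid-liquid and assayed by reverse-phase HPLC. Cmax is the observed peak concentration and AUC is mean (SEM). F compares oral with IV AUC, corrected for dose and assuming dose proportionality.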
# [20] = Cmax value after oral dose of 3.87 mg/kg; type: ADME, organism-based; parameters: dose 3.87 mg/kg, route oral; conditions: in vivo; outline: as §3
# [21] = Volume of distribution of central compartment (= dose+ plasma concentration at time zero) after intravenous dose of 3.87 mg/kg; type: ADME, organism-based; parameters: dose 3.87 mg/kg, route intravenous; conditions: read-out: VI
# Outline: (§4)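 Jugular-vein slow iv bolus (normal saline, 1 mL/kg) in male Sprague-Dawley-derived rats. Plasma was sampled via the tail vein at 0.1–24 h and measured by reverse-phase HPLC after liquid-liquid extraction. Central volume was taken as dose divided by plasma concentration at time zero. Terminal-phase volume was derived from clearance and the plasma elimination rate constant.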
# [22] = Volume of distribution of the terminal phase (= CLp+ plasma elimination rate constant) after intravenous dose of 3.87 mg/kg; type: ADME, organism-based; parameters: dose 3.87 mg/kg, route intravenous; conditions: read-out: Vbeta; outline: as §4
# [23] = Plasma clearance after intravenous dose of 3.87 mg/kg; type: ADME, organism-based; parameters: dose 3.87 mg/kg, route intravenous; conditions: read-out: Clp
# Outline: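 Male Sprague-Dawley-derived rats received a slow iv bolus into the jugular vein of the compound in normal saline (1 mL/kg). Tail-vein heparinized blood was drawn from 0.1 to 24 h and assayed by reverse-phase HPLC after liquid-liquid extraction. Total plasma clearance was calculated as dose divided by AUC and reported as mean (SEM).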
# [24] = Apparent bioavailability after oral dose of 3.87 mg/kg; type: ADME, organism-based; conditions: eutheria, in vivo; outline: as §3
# [25] = Tmax value after oral dose of 3.87 mg/kg; type: ADME, organism-based; parameters: dose 3.87 mg/kg, route oral; conditions: in vivo
# Outline: (§5)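 Male Sprague-Dawley-derived rats. Compound was given in normal saline at 1 mL/kg, either as a slow iv bolus into the jugular vein or orally by gavage. Plasma underwent liquid-liquid extraction and reverse-phase HPLC. Terminal elimination half-life and time of observed peak concentration were taken from the profiles.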
# [26] = Half-life period of compound after intravenous dose of 3.87 mg/kg; type: ADME, organism-based; parameters: dose 3.87 mg/kg, route intravenous; conditions: in vivo; outline: as §5
# [27] = Half-life period after oral dose of 3.87 mg/kg; type: ADME, organism-based; parameters: dose 3.87 mg/kg, route oral; conditions: in vivo; outline: as §5
# [28] = test system: Rattus norvegicus; test: % decrease in blood pressure after 4 hours at a dose of 3 mg/kg in male rats by using Renal artery hypertensive model; type: functional; outline: as §2
# [29] = test system: Rattus norvegicus; test: % decrease in blood pressure after 4 hours in male rats at a dose of 0.03 mg/kg by using Renal artery hypertensive model; type: functional; outline: as §2
# [30] = test system: Rattus norvegicus; test: % decrease in blood pressure after 4 hours in male rats at a dose of 0.3 mg/kg by using Renal artery hypertensive model; type: functional; outline: as §2
# [31] = test system: Rattus norvegicus; test: % decrease in blood pressure after 4 hours at a dose of 0.3 mg/kg in male rats by using Renal artery hypertensive model; IA means inactive; type: functional, organism-based; parameters: dose 0.3 mg/kg; outline: as §2
smiles,measurement,setting,value
CCCN(Cc1ccc(-c2ccccc2-c2nn[nH]n2)cc1)c1nc(C)cnc1C(=O)O,Decrease in blood pressure,[1],18%
same,Decrease in blood pressure,[2],2%
CCCCc1nc(Cl)c(CO)n1Cc1ccc(-c2ccccc2-c2nnn[nH]2)cc1 [LOSARTAN],Decrease in blood pressure,[3],34%
same,Decrease in blood pressure,[4],21%
same,Decrease in blood pressure,[5],27%
same,Decrease in blood pressure,[6],inactive
CCCN(Cc1ccc(-c2ccccc2-c2nn[nH]n2)cc1)c1ncccc1C=O,Decrease in blood pressure,[7],15%
CCCN(Cc1ccc(-c2ccccc2-c2nn[nH]n2)cc1)c1nnccc1C(=O)O,Decrease in blood pressure,[1],18%
same,Decrease in blood pressure,[2],3%
CCCN(Cc1ccc(-c2ccccc2-c2nn[nH]n2)cc1)c1nc(C)ncc1C(=O)O,Ki,[8],0.00278 µM
same,Decrease in blood pressure,[9],15%
same,Decrease in blood pressure,[10],18%
CCCN(Cc1ccc(-c2ccccc2-c2nn[nH]n2)cc1)c1ncccc1C(=O)OC,Decrease in blood pressure,[11],inactive
CCCN(Cc1ccc(-c2ccccc2-c2nn[nH]n2)cc1)c1nccc(C)c1C(=O)O,Decrease in blood pressure,[1],15%
same,Decrease in blood pressure,[2],10%
CCCCN(Cc1ccc(-c2ccccc2-c2nn[nH]n2)cc1)c1ncccc1C(=O)O,Decrease in blood pressure,[12],22%
same,Decrease in blood pressure,[13],40%
same,Decrease in blood pressure,[14],5%
same,Decrease in blood pressure,[15],14%
same,Decrease in blood pressure,[7],45%
same,Decrease in blood pressure,[16],16%
C=CCN(Cc1ccc(-c2ccccc2-c2nn[nH]n2)cc1)c1ncccc1C(=O)O,Decrease in blood pressure,[1],31%
same,Decrease in blood pressure,[2],13%
CCCN(Cc1ccc(-c2ccccc2-c2nn[nH]n2)cc1)c1nc(F)ccc1C(=O)O,Decrease in blood pressure,[1],36%
same,Decrease in blood pressure,[2],15%
CCc1ncc(C(=O)O)c(NCc2ccc(-c3ccccc3-c3nn[nH]n3)cc2)n1.Cl,Ki,[8],0.0681 µM
same,Decrease in blood pressure,[17],inactive
same,Decrease in blood pressure,[18],inactive
CCCCc1nc(Cl)c(C(=O)O)n1Cc1ccc(-c2ccccc2-c2nn[nH]n2)cc1 [CARBOXYLIC ACID METABOLITE],Decrease in blood pressure,[5],40%
CCc1nc2c(C)cc(C)nc2n1Cc1ccc(-c2ccccc2-c2nnn[nH]2)cc1 [L-158809],AUC,[19],11.14 µg/h/mL
same,Cmax,[20],1.59 µg/mL
same,Vd,[21],0.41 L/kg
same,Vd,[22],1.78 L/kg
same,clearance,[23],1.47 mL/min
same,bioavailability,[24],66.7%
same,Tmax,[25],2 h
same,half-life,[26],4.5 h
same,half-life,[27],3.9 h
same,Ki,[8],0.00045 µM
same,Decrease in blood pressure,[28],32%
same,Decrease in blood pressure,[1],30%
same,Decrease in blood pressure,[2],32%
same,Decrease in blood pressure,[29],8%
same,Decrease in blood pressure,[16],15%
same,Decrease in blood pressure,[30],25%
CCCCN(Cc1ccc(-c2ccccc2-c2nn[nH]n2)cc1)c1nccnc1C(=O)O,Decrease in blood pressure,[1],21%
same,Decrease in blood pressure,[2],7%
CCCCN(Cc1ccc(-c2ccccc2-c2nn[nH]n2)cc1)c1nc(C)ncc1C(=O)O.Cl,Ki,[8],0.0153 µM
same,Decrease in blood pressure,[10],11%
CCCN(Cc1ccc(-c2ccccc2-c2nn[nH]n2)cc1)c1ncccc1CO,Decrease in blood pressure,[31],inactive
CCCN(Cc1ccc(-c2ccccc2-c2nn[nH]n2)cc1)c1ncccc1NS(=O)(=O)C(F)(F)F,Decrease in blood pressure,[7],6%
CCOC(=O)c1cnc(CC)nc1NCc1ccc(-c2ccccc2-c2nn[nH]n2)cc1,Ki,[8],0.0206 µM
same,Decrease in blood pressure,[9],14%
same,Decrease in blood pressure,[10],32%
CCCN(Cc1ccc(-c2ccccc2-c2nn[nH]n2)cc1)c1ncc(F)cc1C(=O)O,Decrease in blood pressure,[1],22%
same,Decrease in blood pressure,[2],6%
